Results on 14 compounds are retold here after ChEMBL document CHEMBL4610016, “Synthesis, biological evaluation and anti-proliferative mechanism of fluorine-containing proguanil derivatives” (Bioorg Med Chem, 2020).

Active and inactive are the calls of the source. The calls are words filed in the database; no cut-off is given here.

Test [1] deals with A549. In words: Antiproliferative activity against human A549 cells assessed as reduction in cell viability incubated for 72 hrs by MTT assay. It counts as functional, cell-based. As to conditions: A549, 72 h. Summed up:
(§1)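 Cells were seeded at 6.0×10³ per well and left 12 h, then treated in triplicate for 72 h. Ranges were 0–8 μM for UMUC3, T24, A2780 and HCT116, and 0–4 μM for A549. MTT (2 mg/mL) replaced the medium for 6 h at 37 °C, followed by DMSO solubilization and OD 490 nm. IC50 was taken as the mean of triplicate measurements. Cells were kept at 37 °C, 5% CO₂.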
Background: Tetrazolium assays rely on reduction of a dye to a coloured formazan, in cell work by metabolically active cells.

Test [2] has as its system A2780. The test is described as follows: Antiproliferative activity against human A2780 cells assessed as reduction in cell viability incubated for 72 hrs by MTT assay. Conditions: A2780, 72 h. The format is functional, cell-based. Summed up:
as §1

For test [3], the system named is HCT-116. In words: Antiproliferative activity against human HCT116 cells assessed as reduction in cell viability incubated for 72 hrs by MTT assay. It counts as functional, cell-based. Conditions: HCT-116, 72 h.
Test [4] concerns UMUC3. In words: Antiproliferative activity against human UM-UC-3 cells assessed as reduction in cell viability incubated for 72 hrs by MTT assay. The format is functional, cell-based. Conditions: UMUC3, 72 h. Summed up: as §1
For test [5], the system named is T-24. In words: Antiproliferative activity against human T24 cells assessed as reduction in cell viability incubated for 72 hrs by MTT assay. The format is functional, cell-based. As to conditions: T-24, 72 h.
The target in test [6] is T1, AMP-activated protein kinase, AMPK (Homo sapiens) (UniProt P54646+O43741+P54619+Q9UGJ0+Q9Y478+Q13131+Q9UGI9). In words: Activation of AMPK in human T24 cells assessed as decrease in p70S6K phosphorylation at 2 uM measured upto 12 hrs by Western blot analysis. Conditions: T-24. It counts as cell-based. Summed up: (§2)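 Western blot of bladder cancer cells treated at 2 μM over a 0–12 h time course; separately, a 0–2 μM series was run for 12 h. Lysates were resolved by 8% or 10% SDS-PAGE, transferred to PVDF, and blocked in 5% milk/TBST for 1 h. Primary antibodies were applied overnight at 4 °C and secondaries for 1 h. Phospho- and total AMPK, mTOR, p70S6K and 4EBP1 were probed. Band density was normalized to β-actin, and the mean of 3 independent experiments is reported.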
For orientation: A western blot detects proteins with antibodies after separation by electrophoresis.

The subject of test [7] is UMUC3. In words: Inhibition of cell migration in human UM-UC-3 cells at 3 uM incubated for 24 and 48 hrs by cellular scratch assay based microscopic analysis. The format is functional. In outline:
(§3)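 Scratch wound assay. Cells were grown to confluence and scratched with a 10 μL tip, then washed twice with PBS. Compound was added in serum-free medium: 3 μM for UMUC3 and T24, 2 μM for A549. Gaps were photographed at 0, 24 and 48 h, and wound closure distance was measured. Three independent repeats were run.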

For test [8], the target named is T1, AMP-activated protein kinase, AMPK (Homo sapiens). In words: Activation of AMPK in human UM-UC-3 cells assessed as decrease in p70S6K phosphorylation at 2 uM measured upto 12 hrs by Western blot analysis. The format is cell-based. In outline:
as §2

Test [9] shares this target. In words: Activation of AMPK in human T24 cells assessed as decrease in 4EBP1 phosphorylation at 2 uM measured upto 12 hrs by Western blot analysis. It counts as cell-based. As to conditions: T-24. In outline: as §2
Test [10] relates to A2780. In words: Inhibition of colony formation in human A2780 cells at 2 uM incubated for 6 to 8 days by crystal violet staining based assay. The format is functional, cell-based. Summed up:
(§4)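 Colony formation: 8.0×10³ cells per well were seeded, and treatment began after 24 h, in triplicate, for 6–8 days. Ranges were 0–8 μM for UMUC3, T24 and HCT116, 0–4 μM for A2780, and 0–2 μM for A549. Cells were fixed in 10% formaldehyde and stained with 0.1% crystal violet. Colonies were counted, and absorbance was read at 490 nm. Data are the mean of 3 independent experiments.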

Test [11] addresses T1, AMP-activated protein kinase, AMPK (Homo sapiens). In words: Activation of AMPK in human UM-UC-3 cells assessed as increase in AMPK phosphorylation at 2 uM measured upto 12 hrs by Western blot analysis. It counts as cell-based. In outline:
as §2

Test [12] deals with T-24. In words: Inhibition of colony formation in human T24 cells at 2 uM incubated for 6 to 8 days by crystal violet staining based assay. The format is functional, cell-based. In outline: as §4
The target of test [13] is T1, AMP-activated protein kinase, AMPK (Homo sapiens). The test is described as follows: Activation of AMPK in human UM-UC-3 cells assessed as decrease in 4EBP1 phosphorylation at 2 uM measured upto 12 hrs by Western blot analysis. The format is cell-based. In outline: as §2
Test [14] shares this target. The test is described as follows: Activation of AMPK in human T24 cells assessed as increase in AMPK phosphorylation at 2 uM measured upto 12 hrs by Western blot analysis. It counts as cell-based. Conditions: T-24. In outline: as §2
The test system of test [15] is T-24. In words: Inhibition of cell migration in human T24 cells at 3 uM incubated for 24 and 48 hrs by cellular scratch assay based microscopic analysis. It counts as functional. Summed up: as §3
The target of test [16] is T1, AMP-activated protein kinase, AMPK (Homo sapiens). The test is described as follows: Activation of AMPK in human T24 cells assessed as decrease in mTOR phosphorylation at 2 uM measured upto 12 hrs by Western blot analysis. It counts as cell-based. As to conditions: T-24. In outline: as §2
For test [17] the target is unchanged. The test is described as follows: Activation of AMPK in human UM-UC-3 cells assessed as decrease in mTOR phosphorylation at 2 uM measured upto 12 hrs by Western blot analysis. The format is cell-based. Summed up:
as §2

The test system of test [18] is HCT-116. In words: Inhibition of colony formation in human HCT116 cells at 2 uM incubated for 6 to 8 days by crystal violet staining based assay. The format is functional, cell-based. Summed up:
as §4

The subject of test [19] is UMUC3. In words: Inhibition of colony formation in human UM-UC-3 cells at 2 uM incubated for 6 to 8 days by crystal violet staining based assay. The format is functional, cell-based. In outline: as §4
For test [20], the system named is A549. In words: Inhibition of cell migration in human A549 cells at 2 uM incubated for 24 and 48 hrs by cellular scratch assay based microscopic analysis. The format is functional. Summed up: as §3
Test [21] relates to HUVEC. In words: Cytotoxicity against human HUVEC cells assessed as reduction in cell viability incubated for 72 hrs by MTT assay. The format is cell-based. In outline: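 HUVEC were treated at 0–8 μM for 72 h, and viability was read from concentration-response curves. Values are the average of 3 independent experiments.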
In test [22] the test system is A549. In words: Inhibition of colony formation in human A549 cells at 2 uM incubated for 6 to 8 days by crystal violet staining based assay relative to control. The format is functional. In outline:
as §4

In the case of `CCN(CC)C(=N)NC(=N)Nc1ccc(C(F)(F)F)cc1`, the 50% inhibitory concentration (IC50) in [1] is 3.7 µM; in test [2], 3.8 µM; in [3], 4.3 µM; in [4], 4.9 µM; in test [5], 6.2 µM.

In the case of `CC(C)CNC(=N)NC(=N)Nc1ccc(F)c(F)c1`, the IC50 in test [1] worked out at 2.4 µM; in test [2], 6.7 µM; in [3] it was 29.7 µM; in test [4] it was 7.1 µM; in test [5], 42.9 µM.

As to `CC(C)NC(=N)NC(=N)Nc1ccc(Cl)cc1` [PROGUANIL], the outcome in test [6], in test [8], in [9], in test [13], in test [16] and in [17] was Active. For the same compound, the inhibition entry in [7], in [15] and in test [20] was “inactive” throughout. Also, the 50% inhibitory concentration (IC50) in test [1] is 3.8 µM; in test [2] it was 13 µM; in test [3], 8.4 µM; in test [4] it was 16.3 µM; in [5], 18.4 µM. Also, the inhibition result in test [10], in test [12], in test [18] and in test [19] was “Active” throughout. The outcome in test [11] and in test [14] was inactive.

Take `N=C(NC(=N)NC1CCCC1)Nc1ccc(F)c(F)c1`: the half-maximal inhibitory concentration (IC50) came out at 3.5 µM in test [1]; 9.3 µM in test [2]; 16.8 µM in [3]; 7.2 µM in test [4]; 24.9 µM in test [5].

Turning to `N=C(NC(=N)NC1CCCC1)Nc1ccc(F)cc1F`, the IC50 in test [1] stood at 4 µM; in test [2], 14.7 µM; in [3] it was 29.5 µM; in test [4], 18.4 µM; in test [5], 37.8 µM.

`CCN(CC)C(=N)NC(=N)Nc1ccc(F)c(F)c1`: the IC50 was found to be 7.8 µM in test [1]; 20.4 µM in test [2]; 39.4 µM in test [3]; 22.1 µM in test [4]; 44.8 µM in test [5].

`N=C(NC(=N)NC1CCCC1)Nc1ccc(C(F)(F)F)cc1`: the inhibition result in test [7], in test [10], in test [12], in [15], in [18] and in test [19] was “Active” throughout. In addition, the inhibition result in test [20] is “Active”. Further, the half-maximal inhibitory concentration (IC50) in [1] turned out to be 1.8 µM; in test [2] it was 2.5 µM; in test [21] it was 7.3 µM; in [3] it was 3.8 µM; in test [4] it was 3.3 µM; in test [5], 3.7 µM. Moreover, the inhibition at 2 µM in test [22] was determined as 100%.

Consider `CC(C)NC(=N)NC(=N)Nc1ccc(F)cc1`, for which the IC50 was 7.5 µM in test [1]; 28 µM in test [2]; greater than 50 µM in test [3]; greater than 50 µM in test [4]; greater than 50 µM in [5].

Consider `CCCCCCCNC(=N)NC(=N)Nc1ccc(F)c(F)c1`, for which the inhibition result in test [7], in [10], in test [12], in [15], in test [18] and in test [19] was “Active” throughout. The inhibition entry in [20] is “Active”. Moreover, the IC50 amounted to 1.5 µM in test [1]; 1.5 µM in test [2]; 6.4 µM in [21]; 1.8 µM in [3]; 2.1 µM in test [4]; 4.3 µM in [5]. This compound also displayed an inhibition at 2 µM in test [22] of 100%.

As for `CC(C)NC(=N)NC(=N)Nc1ccc(F)c(F)c1`, the IC50 in [1] was 5.2 µM; in [2], 26 µM; in test [3] it was greater than 50 µM; in [4], 25 µM; in test [5], 45 µM.

Take `CC(C)CNC(=N)NC(=N)Nc1ccc(F)cc1F`: the IC50 was 3.6 µM in test [1]; 19.8 µM in test [2]; 21.1 µM in test [3]; 17.3 µM in test [4]; 40.8 µM in test [5].

With `CCN(C)C(=N)NC(=N)Nc1ccc(C(F)(F)F)cc1`, the IC50 in test [1] worked out at 4.1 µM; in test [2], 5.1 µM; in test [3] it was 4 µM; in test [4], 6.9 µM; in [5], 5.7 µM.

Consider `CC(C)NC(=N)NC(=N)Nc1ccc(C(F)(F)F)cc1`, for which the half-inhibitory concentration (IC50) came to 3.6 µM in test [1]; 3.2 µM in test [2]; 4.8 µM in test [3]; 5.2 µM in test [4]; 4.8 µM in test [5].

Consider `CC(C)CNC(=N)NC(=N)Nc1ccc(C(F)(F)F)cc1`, for which the result in [6], in test [8], in [9], in test [11], in test [13] and in [14] was Active. The result in test [16] and in [17] was Active. The inhibition result in test [7], in test [10], in test [12], in [15], in test [18] and in test [19] was “Active” throughout. The inhibition result in test [20] is “Active”. Besides, the IC50 in test [1] is 1.3 µM; in [2], 2.1 µM; in [21] it was 8.5 µM; in test [3], 3.5 µM; in [4], 2 µM; in test [5], 3.1 µM. In test [22], this compound showed an inhibition at 2 µM of 100%.

In general, IC50 refers to the concentration that inhibits the measured activity by half. As a reminder, the inhibition is the change of the read-out against control, counted positive when it falls.
